# According to PubChem BioAssay AID504403 (Broad Institute, 2011):
# Activity calls are given as the source filed them.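 The calls were made as follows: active = active in every replicate test, each curve reaching caspase activation of 10% of the positive control signal; inconclusive = replicate tests disagree, some active and some inactive; inactive = inactive in every replicate test.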
# Assay: caspase activation in Bax/Bak-null MEFs, dose response, counter-screen for A1 inhibitor project, cell-based, mouse embryonic fibroblasts, luminescence, dry powder, set 3 (AID 504403)
# Settings: Bax/Bak-/- MEF caspase activation, CaspaseGlo luminescence, 3 h
# Method in brief: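 Material: Bax/Bak-null MEF cells; Quantity: 2500 cells/well; Buffer or medium: RPMI-1640, 10% heat-inactivated FBS; Dosing: compound added by pin transfer; Timing: 3 h compound exposure, 37 °C, 5% CO2; Technique: Caspase-Glo luminescent caspase assay; Evaluation: caspase activation signal flagging off-target or toxic effects.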
# [1] = measured here: test 2 replicate, at 35 µM, stronger effect = higher value
Compound,caspase activation (at 35 µM (top of the series)),caspase activation [1] [%],outcome [1]
Cn1c(=O)c([N+](=O)[O-])c(Cl)c2ccccc21,0.366% (inactive),-0.494,–
O=c1c([N+](=O)[O-])c(Cl)c2ccccc2n1Cc1ccccc1,-0.005% (inactive),3.16,–
O=C(COc1ccc(Cl)cc1Cl)NNc1nc(N2CCOCC2)nc(N2CCOCC2)n1,-0.22% (inactive),0.018,–
Cn1c(=O)c([N+](=O)[O-])c(S(C)(=O)=O)c2ccccc21,-0.102% (inactive),-0.421,–
Cc1ccc(Sc2c(Sc3ccc(C)cc3)c3ccccc3n(Cc3ccccc3)c2=O)cc1,0.02% (inactive),-0.616,–
CC1(C)CCC(c2ccc(Cl)cc2)=C(CN2CCN(c3ccc(C(=O)NS(=O)(=O)c4ccc(N[C@H](CCN5CCOCC5)CSc5ccccc5)c(S(=O)(=O)C(F)(F)F)c4)cc3)CC2)C1,–,–,inactive
COc1c([N+](=O)[O-])c(=O)n(C)c2ccccc12,0.061% (inactive),0.257,–
CCn1c(=O)c(Sc2ccc(C)cc2)c(Sc2ccc(C)cc2)c2ccccc21,0.078% (inactive),-0.17,–
CCn1c(=O)c([N+](=O)[O-])c(Sc2ccc(C)cc2)c2ccccc21,-0.025% (inactive),-0.559,–
Cc1ccc(Sc2c([N+](=O)[O-])c(=O)n(C)c3ccccc23)cc1,0.309% (inactive),-0.613,–
COCCn1c(=O)c([N+](=O)[O-])c(Sc2ccc(C)cc2)c2ccccc21,0.682% (inactive),-0.602,–
Cc1ccc(Sc2c([N+](=O)[O-])c(=O)n(Cc3ccccc3)c3ccccc23)cc1,1.91% (inactive),-0.307,–
CCn1c(=O)c([N+](=O)[O-])c(Cl)c2ccccc21,1.21% (inactive),3.07,–
COc1nc2ccccc2c(Cl)c1[N+](=O)[O-],0.674% (inactive),0.222,–
COc1ccc(CCNc2nc(N3CCCC3)nc(N3CCCC3)n2)cc1OC,0.084% (inactive),0.515,–
Cc1ccc(S(=O)(=O)c2c([N+](=O)[O-])c(=O)n(C)c3ccccc23)cc1,0.276% (inactive),0.073,–
COCCn1c(=O)c([N+](=O)[O-])c(Cl)c2ccccc21,0.693% (inactive),-0.136,–
COc1ccc(N2CCN(c3nc(NCCc4ccc(OC)c(OC)c4)nc(N4CCOCC4)n3)CC2)cc1,0.143% (inactive),0.46,–
O=c1[nH]c2ccccc2c(Cl)c1[N+](=O)[O-],0.348% (inactive),0.47,–
C/C(=N\Nc1nc(N2CCCCC2)nc(N2CCCCC2)n1)c1ccc(F)cc1,-0.284% (inactive),-0.01,–
Cc1ccc(Sc2c(Sc3ccc(C)cc3)c3ccccc3n(C)c2=O)cc1,-0.06% (inactive),-0.477,–
COc1ccc(CCNc2nc(N3CCOCC3)nc(N3CCOCC3)n2)cc1OC,0.042% (inactive),0.071,–
COc1nc2ccccc2c(Sc2ccc(C)cc2)c1[N+](=O)[O-],0.017% (inactive),-0.171,–
Cn1c(=O)c(Sc2ccccn2)c(Sc2ccccn2)c2ccccc21,0.166% (inactive),-0.337,–
O=c1[nH]c2ccccc2c(O)c1[N+](=O)[O-],0.504% (inactive),-0.232,–
Cn1c(=O)c([N+](=O)[O-])c(Sc2ccccn2)c2ccccc21,0.303% (inactive),0.033,–
COCCn1c(=O)c(Sc2ccc(C)cc2)c(Sc2ccc(C)cc2)c2ccccc21,-0.103% (inactive),-0.586,–
